Results published in ChEMBL document CHEMBL3286358, “Biological evaluation of tanshindiols as EZH2 histone methyltransferase inhibitors” (Bioorg Med Chem Lett, 2014).
Calls of active or inactive are those of the source. No cut-off for these calls is given here.

Columns and labels:
Pfeiffer [1] = experiment: Induction of apoptosis in human Pfeiffer cells assessed as DNA content at 1 to 5 uM after 72 hrs by DAPI staining-based analysis; type: functional, cell-based
How it was run: (§1)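 Pfeiffer cells (DLBCL carrying EZH2 A677G) exposed 72 h to 1, 2.5 or 5 µM, with untreated control. DNA content histograms are gated as M1 sub-G1, M2 G1, M3 S and M4 G2/M. Values are the percentage of cells in each gate.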

PC-3 = experiment: Cytotoxicity against human PC3 cells assessed as growth inhibition after 72 hrs by WST-1 assay; type: functional; settings: PC-3, 72 h
How it was run: (§2)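 Growth inhibition of tumour lines read by WST-1 viability assay. GI50 taken as the half-maximal growth-inhibitory concentration.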

[2] = Cell cycle arrest in human Pfeiffer cells assessed as accumulation at sub-G1 phase at 2.5 uM after 72 hrs (reference value: 9%); type: functional, cell-based; how it was run: as §1
[3] = biological target: Histone-lysine N-methyltransferase EZH2 (Homo sapiens) (UniProt Q15910); settings: 3 uM
[4] = Cell cycle arrest in human Pfeiffer cells assessed as accumulation at S phase at 1 uM after 72 hrs (reference value: 21%); type: functional, cell-based; how it was run: as §1
[5] = Cell cycle arrest in human Pfeiffer cells assessed as accumulation at G2/M phase at 2.5 uM after 72 hrs (reference value: 10%); type: functional, cell-based; how it was run: as §1
Pfeiffer [6] = experiment: Induction of apoptosis in human Pfeiffer cells assessed as increase in cleaved caspase-3 level at 1 to 3 uM after 72 hrs by Western blotting analysis; type: functional, cell-based
How it was run: (§3)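 Pfeiffer cells treated 72 h. Lysates analysed by Western blot for apoptosis markers.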

[7] = Cell cycle arrest in human Pfeiffer cells assessed as accumulation at sub-G1 phase at 5 uM after 72 hrs (reference value: 9%); type: functional, cell-based; how it was run: as §1
[8] = biological target: Histone-lysine N-methyltransferase EZH2 (Homo sapiens) (UniProt Q15910); settings: 3 uM; remark: listed apart in the source
[9] = Cell cycle arrest in human Pfeiffer cells assessed as accumulation at G1 phase at 2.5 uM after 72 hrs (reference value: 59%); type: functional, cell-based; how it was run: as §1
[10] = Cell cycle arrest in human Pfeiffer cells assessed as accumulation at S phase at 5 uM after 72 hrs (reference value: 21%); type: functional, cell-based; how it was run: as §1
Pfeiffer [11] = experiment: Induction of apoptosis in human Pfeiffer cells assessed as increase in cleaved caspase-7 level at 1 to 3 uM after 72 hrs by Western blotting analysis; type: functional, cell-based; how it was run: as §3
[12] = Cytotoxicity against human U2932 cells assessed as growth inhibition after 72 hrs by WST-1 assay; type: functional; settings: U2932, 72 h; how it was run: as §2
[13] = Cell cycle arrest in human Pfeiffer cells assessed as accumulation at G1 phase at 1 uM after 72 hrs (reference value: 59%); type: functional, cell-based; how it was run: as §1
[14] = Cell cycle arrest in human Pfeiffer cells assessed as accumulation at S phase at 2.5 uM after 72 hrs (reference value: 21%); type: functional, cell-based; how it was run: as §1
[15] = Inhibition of EZH2 histone methyltransferase […] mutant in EZH2/SUZ12/EED/RbAp46/48 protein complex (unknown origin) using histone H3 peptide/S-adenosylmethionine as substrate after 2 hrs by Lineweaver-Burk plot analysis; set-up: species or system Homo sapiens
How it was run: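 EZH2 A677G mutant activity measured with inhibitor at 0, 0.625, 1.25 and 2.5 µM. Inhibition mode analysed by Lineweaver–Burk plot.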

EZH2/SUZ12/EED complex = EZH2/SUZ12/EED complex (Homo sapiens, UniProt O75530+Q15022+Q15910); experiment: (§4) Inhibition of EZH2 histone methyltransferase activity in EZH2/SUZ12/EED protein complex (unknown origin) using histone H3 peptide/S-adenosylmethionine as substrate after 2 hrs by TR-FRET assay
[16] = biological target: EZH2/SUZ12/EED complex (Homo sapiens) (UniProt Q15910+O75530+Q15022); experiment: as §4
Pfeiffer [17] = experiment: Induction of apoptosis in human Pfeiffer cells assessed as increase in cleaved PARP level at 1 to 3 uM after 72 hrs by Western blotting analysis; type: functional, cell-based; how it was run: as §3
A549 = experiment: Cytotoxicity against human A549 cells assessed as growth inhibition after 72 hrs by WST-1 assay; type: functional; settings: A549, 72 h; how it was run: as §2
[18] = Cytotoxicity against human Pfeiffer cells expressing EZH2 […] mutant assessed as growth inhibition after 72 hrs by WST-1 assay; type: functional; how it was run: as §2
[19] = Cell cycle arrest in human Pfeiffer cells assessed as accumulation at G2/M phase at 5 uM after 72 hrs (reference value: 10%); type: functional, cell-based; how it was run: as §1
[20] = biological target: Histone-lysine N-methyltransferase EZH2 (Homo sapiens) (UniProt Q15910); settings: 1 to 3 uM
[21] = biological target: EZH2/SUZ12/EED/RBBP7/RBBP4; experiment: Competitive inhibition of EZH2 histone methyltransferase activity in EZH2/SUZ12/EED/RbAp46/48 (unknown origin) using histone H3 peptide/varying concentration of S-adenosylmethionine as substrate after 2 hrs by Lineweaver-Burk plot analysis; type: protein-complex assay, Homo sapiens
How it was run: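 PRC2 complex (EZH2, EED, SUZ12, RbAp46/48) as enzyme. Histone H3 peptide fixed at 150 nM, SAM varied. Inhibitor at 0, 0.625, 1.25 and 2.5 µM.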

[22] = Cell cycle arrest in human Pfeiffer cells assessed as accumulation at G2/M phase at 1 uM after 72 hrs (reference value: 10%); type: functional, cell-based; how it was run: as §1
[23] = Cytotoxicity against human U87MG cells assessed as growth inhibition after 72 hrs by WST-1 assay; type: functional, U-87MG ATCC; settings: U-87 MG; how it was run: as §2
T98G = experiment: Cytotoxicity against human T98G cells assessed as growth inhibition after 72 hrs by WST-1 assay; type: functional; how it was run: as §2
[24] = Cell cycle arrest in human Pfeiffer cells assessed as accumulation at G1 phase at 5 uM after 72 hrs (reference value: 59%); type: functional, cell-based; how it was run: as §1
[25] = Cell cycle arrest in human Pfeiffer cells assessed as accumulation at sub-G1 phase at 1 uM after 72 hrs (reference value: 9%); type: functional, cell-based; how it was run: as §1
Daudi = experiment: Cytotoxicity against human Daudi cells assessed as growth inhibition after 72 hrs by WST-1 assay; type: functional; how it was run: as §2

Sequence of Histone-lysine N-methyltransferase EZH2 (Homo sapiens) (Q15910 whole entry, looked up): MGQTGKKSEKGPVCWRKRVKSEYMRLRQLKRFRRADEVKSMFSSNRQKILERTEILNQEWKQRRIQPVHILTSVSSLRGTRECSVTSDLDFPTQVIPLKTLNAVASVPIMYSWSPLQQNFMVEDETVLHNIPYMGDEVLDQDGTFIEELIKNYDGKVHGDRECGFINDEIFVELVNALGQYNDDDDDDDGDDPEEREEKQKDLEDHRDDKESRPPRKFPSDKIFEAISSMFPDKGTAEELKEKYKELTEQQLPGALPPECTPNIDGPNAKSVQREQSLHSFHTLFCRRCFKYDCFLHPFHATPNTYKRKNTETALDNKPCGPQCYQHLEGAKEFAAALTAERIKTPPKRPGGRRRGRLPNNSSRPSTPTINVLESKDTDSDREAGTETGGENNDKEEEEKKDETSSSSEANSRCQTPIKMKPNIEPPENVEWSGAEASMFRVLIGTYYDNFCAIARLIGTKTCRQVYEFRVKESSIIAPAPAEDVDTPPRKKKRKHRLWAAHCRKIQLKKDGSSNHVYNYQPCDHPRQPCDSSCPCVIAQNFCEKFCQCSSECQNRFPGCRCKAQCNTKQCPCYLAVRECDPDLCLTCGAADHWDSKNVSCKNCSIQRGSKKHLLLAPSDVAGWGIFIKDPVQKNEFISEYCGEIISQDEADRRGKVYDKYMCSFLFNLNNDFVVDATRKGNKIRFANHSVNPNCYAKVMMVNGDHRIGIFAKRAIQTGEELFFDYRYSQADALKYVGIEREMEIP
Sequence of EZH2/SUZ12/EED complex (Q15910 whole entry): as the sequence (Q15910 whole entry, looked up) above
Sequence of EZH2/SUZ12/EED complex (O75530 whole entry): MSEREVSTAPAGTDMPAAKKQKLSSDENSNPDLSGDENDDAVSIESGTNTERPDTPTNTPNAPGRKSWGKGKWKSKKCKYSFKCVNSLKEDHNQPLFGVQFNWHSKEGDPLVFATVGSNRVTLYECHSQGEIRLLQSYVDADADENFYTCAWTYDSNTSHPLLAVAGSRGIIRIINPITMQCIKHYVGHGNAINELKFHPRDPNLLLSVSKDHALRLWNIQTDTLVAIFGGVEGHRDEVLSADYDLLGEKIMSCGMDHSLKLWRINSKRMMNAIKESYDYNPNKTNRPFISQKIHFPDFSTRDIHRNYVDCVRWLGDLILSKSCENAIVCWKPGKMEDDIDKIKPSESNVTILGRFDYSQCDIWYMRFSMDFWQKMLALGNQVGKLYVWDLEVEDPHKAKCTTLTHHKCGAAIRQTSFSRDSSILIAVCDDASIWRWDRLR
Sequence of EZH2/SUZ12/EED complex (Q15022 whole entry): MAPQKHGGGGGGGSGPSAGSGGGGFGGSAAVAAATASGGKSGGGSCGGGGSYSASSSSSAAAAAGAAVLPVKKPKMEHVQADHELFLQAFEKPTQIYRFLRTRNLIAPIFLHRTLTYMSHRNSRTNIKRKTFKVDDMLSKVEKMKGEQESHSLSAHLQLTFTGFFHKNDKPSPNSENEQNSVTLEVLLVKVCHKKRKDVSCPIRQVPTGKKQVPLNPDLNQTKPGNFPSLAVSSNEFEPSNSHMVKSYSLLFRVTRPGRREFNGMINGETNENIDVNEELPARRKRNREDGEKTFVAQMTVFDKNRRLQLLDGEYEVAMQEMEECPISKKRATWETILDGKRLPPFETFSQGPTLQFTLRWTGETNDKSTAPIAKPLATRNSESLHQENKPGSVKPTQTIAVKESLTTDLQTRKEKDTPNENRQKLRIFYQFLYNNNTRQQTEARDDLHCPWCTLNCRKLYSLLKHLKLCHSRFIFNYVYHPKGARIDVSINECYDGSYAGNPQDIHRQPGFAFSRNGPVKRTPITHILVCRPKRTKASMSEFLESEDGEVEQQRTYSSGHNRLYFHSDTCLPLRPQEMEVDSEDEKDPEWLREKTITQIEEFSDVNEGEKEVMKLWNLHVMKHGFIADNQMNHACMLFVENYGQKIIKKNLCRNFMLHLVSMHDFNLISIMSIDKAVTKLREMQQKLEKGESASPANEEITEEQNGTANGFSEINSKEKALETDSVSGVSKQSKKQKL
Sequence of EZH2/SUZ12/EED complex (Homo sapiens) (O75530 2-441 partner limits assumed): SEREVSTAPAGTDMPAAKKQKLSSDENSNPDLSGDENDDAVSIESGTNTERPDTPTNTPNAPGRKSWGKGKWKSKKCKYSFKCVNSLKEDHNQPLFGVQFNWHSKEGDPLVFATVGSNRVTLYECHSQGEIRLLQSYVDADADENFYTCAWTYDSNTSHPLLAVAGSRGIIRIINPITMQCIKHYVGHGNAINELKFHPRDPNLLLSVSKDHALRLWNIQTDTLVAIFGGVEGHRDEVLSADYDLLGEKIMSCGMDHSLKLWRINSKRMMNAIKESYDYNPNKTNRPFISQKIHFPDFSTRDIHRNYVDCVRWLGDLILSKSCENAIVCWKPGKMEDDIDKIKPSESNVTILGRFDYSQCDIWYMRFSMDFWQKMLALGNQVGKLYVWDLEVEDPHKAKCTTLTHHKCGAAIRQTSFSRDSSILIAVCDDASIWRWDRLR
Sequence of EZH2/SUZ12/EED complex (Homo sapiens) (Q15022 whole entry partner): as the sequence (Q15022 whole entry) above
Sequence of EZH2/SUZ12/EED complex (Homo sapiens) (Q15910 whole entry): as the sequence (Q15910 whole entry, looked up) above

**Q.** For `Cc1coc2c1C(=O)C(=O)c1c-2ccc2c1CC[C@@H](O)[C@]2(C)O`, which Activity (Pfeiffer [1]) is on record?
**A.** Active

**Q.** And the GI50 (PC-3)?
**A.** 4 µM

**Q.** And the Activity [2]?
**A.** 13%

**Q.** And the inhibition [3]?
**A.** 50%

**Q.** And the Activity [4]?
**A.** 20%

**Q.** And the Activity [5]?
**A.** 11%

**Q.** What about the Activity (Pfeiffer [6]) of the same compound?
**A.** Active

**Q.** And the Activity [7]?
**A.** 21%

**Q.** What about the inhibition [8] of the same compound?
**A.** 50%

**Q.** And the Activity [9]?
**A.** 51%

**Q.** What about the Activity [10] of the same compound?
**A.** 29%

**Q.** What about the Activity (Pfeiffer [11]) of the same compound?
**A.** Active

**Q.** And the GI50 [12]?
**A.** 9.5 µM

**Q.** What about the Activity [13] of the same compound?
**A.** 58%

**Q.** What about the Activity [14] of the same compound?
**A.** 24%

**Q.** And the Ki [15]?
**A.** 0.176 µM

**Q.** And the IC50 (EZH2/SUZ12/EED complex)?
**A.** 0.55 µM

**Q.** And the inhibition [16]?
**A.** Dose-dependent effect

**Q.** And the Activity (Pfeiffer [17])?
**A.** Active

**Q.** And the GI50 (A549)?
**A.** 4.2 µM

**Q.** And the GI50 [18]?
**A.** 1.5 µM

**Q.** What about the Activity [19] of the same compound?
**A.** 7%

**Q.** And the inhibition [20]?
**A.** Active

**Q.** And the Ki [21]?
**A.** 0.194 µM

**Q.** What about the Activity [22] of the same compound?
**A.** 11%

**Q.** And the GI50 [23]?
**A.** 5.7 µM

**Q.** What about the GI50 (T98G) of the same compound?
**A.** 6 µM

**Q.** And the Activity [24]?
**A.** 41%

**Q.** What about the Activity [25] of the same compound?
**A.** 11%

**Q.** What about the GI50 (Daudi) of the same compound?
**A.** 10.6 µM

**Q.** For `Cc1coc2c1C(=O)C(=O)c1c-2ccc2c1CCCC2(C)CO` (configuration not stated) [TANSHINONE IIB], which IC50 (EZH2/SUZ12/EED complex) is on record?
**A.** 4.8 µM

**Q.** And the inhibition [16]?
**A.** Dose-dependent effect

**Q.** For `Cc1coc2c1C(=O)C(=O)c1c-2ccc2c1CC[C@H](O)[C@]2(C)O`, which IC50 (EZH2/SUZ12/EED complex) is on record?
**A.** 0.52 µM

**Q.** And the inhibition [16]?
**A.** Dose-dependent effect

**Q.** With `COC(=O)[C@@]1(C)CCCc2c1ccc1c2C(=O)C(=O)c2c(C)coc2-1` [METHYL TANSHINONATE] as the compound, how does the IC50 (EZH2/SUZ12/EED complex) read?
**A.** 9.6 µM

**Q.** What about the inhibition [16] of the same compound?
**A.** Dose-dependent effect

**Q.** Which IC50 (EZH2/SUZ12/EED complex) does the source give for `Cc1coc2c1C(=O)C(=O)c1c-2ccc2c(C)cccc12` [TANSHINONE I] here?
**A.** 8.9 µM

**Q.** What about the inhibition [16] of the same compound?
**A.** Dose-dependent effect

**Q.** With `Cc1coc2c1C(=O)C(=O)c1c-2ccc2c1CCCC2(C)C` [TANSHINONE IIA] as the compound, how does the IC50 (EZH2/SUZ12/EED complex) read?
**A.** 28.1 µM

**Q.** What about the inhibition [16] of the same compound?
**A.** Dose-dependent effect

**Q.** Which GI50 (PC-3) does the source give for `CC[C@H](C)n1cc(C)c2c(C(=O)NCc3c(C)cc(C)[nH]c3=O)cc(-c3ccc(N4CCNCC4)nc3)cc21` [GSK2816126] here?
**A.** 9.4 µM

**Q.** What about the GI50 [12] of the same compound?
**A.** 6.7 µM

**Q.** And the GI50 (A549)?
**A.** 18.7 µM

**Q.** What about the GI50 [18] of the same compound?
**A.** 0.18 µM

**Q.** What about the GI50 [23] of the same compound?
**A.** 28.5 µM

**Q.** And the GI50 (T98G)?
**A.** 12.6 µM

**Q.** What about the GI50 (Daudi) of the same compound?
**A.** 11.2 µM
